# Data taken from ChEMBL document CHEMBL1938233, “2-Oxo-N-aryl-1,2,3,4-tetrahydroquinoline-6-sulfonamides as activators of the tumor cell specific M2 isoform of pyruvate kinase” (Bioorg Med Chem Lett, 2011).
# The source made the active and inactive calls. No cut-off for these calls is given here.
# What was measured:
# Pyruvate kinase PKM [1] = molecular target: T1, Pyruvate kinase PKM (Homo sapiens, UniProt P14618); assay: Activation of human PKM2 assessed as ATP product formation at 57 µM after 1 hr by luminescent pyruvate kinase-luciferase coupled assay
# Target sequence in this assay (P14618 2-531 limits assumed): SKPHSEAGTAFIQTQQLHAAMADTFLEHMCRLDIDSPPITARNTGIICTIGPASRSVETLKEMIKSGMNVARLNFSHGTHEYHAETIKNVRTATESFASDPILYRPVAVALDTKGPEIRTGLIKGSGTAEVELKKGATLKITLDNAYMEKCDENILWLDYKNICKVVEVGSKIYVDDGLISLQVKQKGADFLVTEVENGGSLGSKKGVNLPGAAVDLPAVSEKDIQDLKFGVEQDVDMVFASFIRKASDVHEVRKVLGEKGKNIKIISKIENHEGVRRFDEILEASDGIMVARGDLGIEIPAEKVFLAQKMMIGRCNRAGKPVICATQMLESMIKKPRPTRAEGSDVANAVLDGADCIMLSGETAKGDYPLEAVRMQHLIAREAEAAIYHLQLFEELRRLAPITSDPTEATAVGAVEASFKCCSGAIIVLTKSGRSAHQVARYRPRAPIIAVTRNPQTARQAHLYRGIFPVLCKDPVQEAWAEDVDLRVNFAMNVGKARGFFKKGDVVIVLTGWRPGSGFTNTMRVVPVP
# Pyruvate kinase PKM [2] = molecular target: T1, Pyruvate kinase PKM; assay: Activation of human PKM2 assessed as ATP product formation after 1 hr by luminescent pyruvate kinase-luciferase coupled assay
# In short: (§1)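 Luminescent pyruvate kinase–luciferase coupled assay. AC50 is the mean of three separate experiments. Maximum response is % activation at 57 μM compound, normalized as described in the supporting information.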
# Pyruvate kinase PKM [3] = molecular target: T1, Pyruvate kinase PKM; assay: Activation of human PKM2 assessed as ATP product formation at 57 uM after 1 hr by luminescent pyruvate-kinase luciferase coupled assay
# In short: as §1
# Target sequence in this assay (P14618 2-531 limits assumed): as above
# Liver = assay: Half life in mouse liver microsomes at 2 uM after 2 mins by LC/MS/MS analysis; format: ADME, Microsome
# Liver microsomes = assay: Half life in human liver microsomes at 2 uM after 2 mins by LC/MS/MS analysis; format: ADME, Microsome
# [4] = Apparent permeability from apical to basolateral side of human Caco2 cells at pH 7.4 after 2 hrs by LC/MS/MS analysis; format: ADME, cell-based; conditions: Caco-2, pH 7.4
# Pyruvate kinase PKM [5] = molecular target: T1, Pyruvate kinase PKM; assay: Activation of human PKM2 assessed as effect on Km of ADP at 10 uM by after 6 mins by fluorescent pyruvate kinase-lactate dehydrogenase coupled assay
# In short: (§2)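 PK–LDH coupled kinetic assay run at about 22 °C with 10 nM PKM2, 200 mM KCl and 15 mM MgCl2. Either ADP or PEP was held at 4.0 mM while the other substrate was varied. Initial velocity (pmol/min) was measured with and without compound at 10 μM.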
# Target sequence in this assay (P14618 2-531 limits assumed): as above
# [6] = Apparent permeability from basolateral to apical side of human Caco2 cells at pH 7.4 after 2 hrs by LC/MS/MS analysis; format: ADME, cell-based; conditions: Caco-2, pH 7.4
# Caco-2 = assay: Efflux ratio of permeability from basolateral to apical side over apical to basolateral side in human Caco2 cells at pH 7.4 after 2 hrs by LC/MS/MS analysis; conditions: caco-2, pH 7.4, 2 h
# Pyruvate kinase PKM [7] = molecular target: T1, Pyruvate kinase PKM; assay: Activation of human PKM2 assessed as reduction in Km for PEP at 10 uM by after 6 mins by fluorescent pyruvate kinase-lactate dehydrogenase coupled assay
# In short: as §2
# Target sequence in this assay (P14618 2-531 limits assumed): as above
# [8] = molecular target: Pyruvate kinase PKLR (Homo sapiens) (UniProt P30613); assay: Activation of PKLR assessed as ATP product formation at 57.5 uM after 1 hr by luminescent pyruvate kinase-luciferase coupled assay
# [9] = Aqueous kinetic solubility of the compound in PBS buffer; format: physicochemical
# Pyruvate kinase PKLR (Homo sapiens), sequence (P30613 whole entry, looked up): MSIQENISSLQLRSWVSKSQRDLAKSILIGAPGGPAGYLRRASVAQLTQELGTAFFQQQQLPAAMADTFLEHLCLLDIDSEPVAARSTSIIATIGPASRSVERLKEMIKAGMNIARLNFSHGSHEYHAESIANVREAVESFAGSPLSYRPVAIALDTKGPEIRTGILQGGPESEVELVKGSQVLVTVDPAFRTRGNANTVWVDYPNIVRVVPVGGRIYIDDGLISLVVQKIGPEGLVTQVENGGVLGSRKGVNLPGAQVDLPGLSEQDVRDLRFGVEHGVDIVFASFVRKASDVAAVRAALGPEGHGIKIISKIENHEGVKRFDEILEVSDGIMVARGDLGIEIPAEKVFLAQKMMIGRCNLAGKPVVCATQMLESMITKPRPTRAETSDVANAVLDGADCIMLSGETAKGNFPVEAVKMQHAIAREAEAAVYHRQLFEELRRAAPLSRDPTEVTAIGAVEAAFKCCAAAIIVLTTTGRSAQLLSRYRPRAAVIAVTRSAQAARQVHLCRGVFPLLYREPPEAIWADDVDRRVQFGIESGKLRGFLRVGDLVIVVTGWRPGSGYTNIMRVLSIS
Compound,Emax (Pyruvate kinase PKM [1]),Emax (Pyruvate kinase PKM [3]),other results
O=C1CCc2cc(S(=O)(=O)Nc3ccc4ccccc4c3)ccc2N1,–,121%,–
Cc1ccc(NS(=O)(=O)c2cc3c(cc2C)NC(=O)CO3)cc1C,111%,–,–
Cc1ccc(NS(=O)(=O)c2ccc3c(c2)CC(=O)N3C)cc1C,119%,–,–
O=C1CCc2cc(S(=O)(=O)Nc3cccc(C(F)(F)F)c3)ccc2N1,–,109%,–
Cc1ccc(NS(=O)(=O)c2cc3c(cc2/C=C/c2ccccc2)NC(=O)CO3)cc1C,inactive,–,–
Cc1ccc(NS(=O)(=O)c2cc3c(cc2Cl)NC(=O)CO3)cc1C,80%,–,–
Cc1ccc(NS(=O)(=O)c2cccc(Cl)c2)cc1C,71%,–,–
Cc1ccc(NS(=O)(=O)c2cc3c(cc2-c2ccccc2)NC(=O)CO3)cc1C,inactive,–,–
Cc1ccc(NS(=O)(=O)c2ccc3c(ccn3C)c2)cc1C,47%,–,EC50 (Pyruvate kinase PKM [2]): 19900 nM
Cc1ccc(NS(=O)(=O)c2cc(N[C@@H](C)CO)cc3c2NC(=O)CC3)cc1Cl,–,–,Activity (Pyruvate kinase PKM [2]): inactive
Cc1ccc(NS(=O)(=O)c2cc(Br)cc3c2NC(=O)CC3)cc1C,–,–,Activity (Pyruvate kinase PKM [2]): inactive
Cc1ccc(NS(=O)(=O)c2ccc3c(c2)N(C)CCO3)cc1C,81%,–,–
O=C1CCc2cc(S(=O)(=O)Nc3ccccc3F)ccc2N1,–,95%,–
Cc1ccc(NS(=O)(=O)c2ccc(N3CCCC3=O)cc2)cc1C,60%,–,–
O=C1CCc2cc(S(=O)(=O)Nc3ccc(F)c(Cl)c3)ccc2N1,–,123%,EC50 (Pyruvate kinase PKM [2]): 290 nM
Cc1ccc(NS(=O)(=O)c2cc(Br)cc3c2NC(=O)CC3)cc1Cl,–,–,Activity (Pyruvate kinase PKM [2]): inactive
Cc1ccc(NS(=O)(=O)c2ccc3[nH]c(=O)[nH]c3c2)cc1C,inactive,–,–
O=C1CCc2cc(S(=O)(=O)Nc3ccncc3)ccc2N1,–,inactive,–
Cc1ccc(NS(=O)(=O)c2cc(N[C@@H](C)CO)cc3c2NC(=O)CC3)cc1C,–,–,Activity (Pyruvate kinase PKM [2]): inactive
Cc1ccc(NS(=O)(=O)c2ccc(F)cc2)cc1C,inactive,–,–
COc1ccc(S(=O)(=O)Nc2ccc(C)c(C)c2)cc1,53%,–,–
Cc1ccc(NS(=O)(=O)c2ccc3ccccc3c2)cc1C,69%,–,–
Cc1ccc(NS(=O)(=O)c2ccc3c(c2)CCC(C)(C)O3)cc1C,62%,–,–
CC(=O)Nc1ccc(S(=O)(=O)Nc2ccc(C)c(C)c2)cc1,< 40%,–,–
O=C1CCc2cc(S(=O)(=O)Nc3cccnc3)ccc2N1,–,inactive,–
O=C1CCc2cc(S(=O)(=O)Nc3cccc(-c4ccccc4)c3)ccc2N1,–,inactive,–

Compound,Emax (Pyruvate kinase PKM [1]),Emax (Pyruvate kinase PKM [3]),other results
O=C1CCc2cc(S(=O)(=O)Nc3cccc(Cl)c3)ccc2N1,–,104%,EC50 (Pyruvate kinase PKM [2]): 410 nM
O=C1CCc2cc(S(=O)(=O)Nc3ccc4ncccc4c3)ccc2N1,–,inactive,–
O=C1CCc2cc(S(=O)(=O)Nc3ccc(Cl)c(Cl)c3)ccc2N1,–,95%,–
O=C1CCc2cc(S(=O)(=O)Nc3ccc(F)cc3)ccc2N1,–,84%,–
C[C@@H](CO)Nc1cc2c(cc1S(=O)(=O)Nc1ccc(F)c(Cl)c1)CCC(=O)N2,92%,–,Papp A→B at 2 h [4]: 1.61 ×10⁻⁶ cm/s; Papp B→A at 2 h [6]: 17.5 ×10⁻⁶ cm/s; t1/2 (Liver): 36.3 min; Ratio (Caco-2): 10.91; t1/2 (Liver microsomes): 78.8 min; Activity [8]: < 25%
CC(=O)Nc1cccc(S(=O)(=O)Nc2ccc(C)c(C)c2)c1,58%,–,–
Cc1cc(NS(=O)(=O)c2ccc3c(c2)CCC(=O)N3)ccc1Cl,–,121%,–
CC(=O)N1CCc2cc(S(=O)(=O)Nc3ccc(C)c(C)c3)ccc21,96%,–,–
Cc1ccc(NS(=O)(=O)c2ccc3c(c2)CCC(=O)N3)cc1Cl,–,104%,EC50 (Pyruvate kinase PKM [2]): 100 nM
COc1ccc(NS(=O)(=O)c2ccc3c(c2)CCC(=O)N3)cc1,–,85%,–
Cc1ccccc1NS(=O)(=O)c1ccc2c(c1)CCC(=O)N2,–,94%,–
Cc1ccc(NS(=O)(=O)c2ccc3c(c2)NC(=O)CO3)cc1C,81%,–,–
Cc1ccc(NS(=O)(=O)c2cc3c(cc2N[C@@H](C)CO)CCC(=O)N3)cc1Cl,54%,–,–
O=C1CCc2cc(S(=O)(=O)Nc3ccc4c(c3)OCCO4)ccc2N1,–,100%,–
O=C1CCc2cc(S(=O)(=O)Nc3cccc(F)c3)ccc2N1,–,101%,EC50 (Pyruvate kinase PKM [2]): 790 nM
O=C1CCc2cc(S(=O)(=O)Nc3ccc4c(c3)CCC4)ccc2N1,–,73%,–
CC(=O)N1CCCc2cc(S(=O)(=O)Nc3ccc(C)c(C)c3)ccc21,76%,–,–
COc1cccc(Cn2ncc3c4sc([S+](C)[O-])cc4n(C)c3c2=O)c1 (stereo not given),–,–,EC50 (Pyruvate kinase PKM [2]): 73 nM
Cc1ccc(NS(=O)(=O)c2ccc3c(c2)oc(=O)n3C)cc1C,95%,–,–
Cc1cccc(NS(=O)(=O)c2ccc3c(c2)CCC(=O)N3)c1,–,101%,EC50 (Pyruvate kinase PKM [2]): 250 nM
Cc1ccc(NS(=O)(=O)c2ccc3c(c2)CCC(=O)N3)cc1C,–,–,Papp A→B at 2 h [4]: 14.9 ×10⁻⁶ cm/s; Papp B→A at 2 h [6]: 12.2 ×10⁻⁶ cm/s; t1/2 (Liver): 17.3 min; Ratio (Caco-2): 0.82; EC50 (Pyruvate kinase PKM [2]): 790 nM; t1/2 (Liver microsomes): 6 min; Activity [8]: < 25%
COc1cccc(NS(=O)(=O)c2ccc3c(c2)CCC(=O)N3)c1,–,115%,–
Cc1ccc(NS(=O)(=O)c2cccc(C(=O)O)c2)cc1C,inactive,–,–
Cc1ccc(NS(=O)(=O)c2ccc3c(c2)CC(=O)N3)cc1C,57%,–,–
Cc1ccc(NS(=O)(=O)c2ccc3c(c2)CCC(=O)N3)cc1,–,102%,–
O=C1CCc2cc(S(=O)(=O)Nc3ccc(Cl)cc3)ccc2N1,–,106%,–

# Now from value to molecule, other results behind:
Emax (Pyruvate kinase PKM [1]),Emax (Pyruvate kinase PKM [3]),Compound,other results
51%,–,Cc1ccc(NS(=O)(=O)c2cc3c(cc2Br)CCC(=O)N3)cc1Cl,EC50 (Pyruvate kinase PKM [2]): 7430 nM
88%,–,Cc1ccc(NS(=O)(=O)c2ccc3c(c2)CCCC(=O)N3)cc1C,–
102%,–,CNc1cc2c(cc1S(=O)(=O)Nc1ccc(C)c(C)c1)CCC(=O)N2,t1/2 (Liver): 19.1 min; t1/2 (Liver microsomes): 19.7 min
52%,–,Cc1ccc(NS(=O)(=O)c2cc3c(cc2Br)CCC(=O)N3)cc1C,EC50 (Pyruvate kinase PKM [2]): 6600 nM
92%,–,Cc1ccc(NS(=O)(=O)c2cc3c(cc2Cl)CCC(=O)N3)cc1C,–
88%,–,O=C1CCc2cc(S(=O)(=O)Nc3ccc(F)c(Cl)c3)c(F)cc2N1,Papp A→B at 2 h [4]: 9.38 ×10⁻⁶ cm/s; Activity (Pyruvate kinase PKM [5]): inactive; Papp B→A at 2 h [6]: 7.91 ×10⁻⁶ cm/s; t1/2 (Liver): 117.5 min; Ratio (Caco-2): 0.84; Activity (Pyruvate kinase PKM [7]): Active; EC50 (Pyruvate kinase PKM [2]): 90 nM; t1/2 (Liver microsomes): 277.2 min; Activity [8]: < 25%
95%,–,Cc1cc(NS(=O)(=O)c2cc3c(cc2N[C@@H](C)CO)NC(=O)CC3)ccc1F,–
101%,–,Cc1ccc(NS(=O)(=O)c2cc3c(cc2F)NC(=O)CC3)cc1C,t1/2 (Liver): 34.3 min; t1/2 (Liver microsomes): 16.5 min
123%,–,Cc1ccc(NS(=O)(=O)c2cc3c(cc2NC(C)C)NC(=O)CC3)cc1C,–
–,138%,Cc1ccc(NS(=O)(=O)c2ccc3c(c2)CCC(=O)N3)cc1F,–
106%,–,Cc1ccc(NS(=O)(=O)c2cc3c(cc2N(C)C)CCC(=O)N3)cc1C,–
112%,–,Cc1ccc(NS(=O)(=O)c2cc3c(cc2F)NC(=O)CC3)cc1Cl,Papp A→B at 2 h [4]: 6.22 ×10⁻⁶ cm/s; Papp B→A at 2 h [6]: 6.24 ×10⁻⁶ cm/s; t1/2 (Liver): 54.1 min; Ratio (Caco-2): 1; t1/2 (Liver microsomes): 22.9 min
92%,–,Cc1cc(NS(=O)(=O)c2cc3c(cc2F)NC(=O)CC3)ccc1F,–
109%,–,Cc1ccc(NS(=O)(=O)c2cc3c(cc2Cl)CCC(=O)N3)cc1Cl,–
–,128%,Cc1cc(NS(=O)(=O)c2ccc3c(c2)CCC(=O)N3)ccc1F,–
83%,–,Cc1ccc(NS(=O)(=O)c2cc3c(cc2NCC(C)(C)O)NC(=O)CC3)cc1C,–
129%,–,Cc1ccc(NS(=O)(=O)c2cc3c(cc2N(C)C)NC(=O)CC3)cc1C,t1/2 (Liver): 21.7 min; t1/2 (Liver microsomes): 19.4 min
47%,–,Cc1ccc(NS(=O)(=O)c2cc3c(cc2N2CCCCC2)NC(=O)CC3)cc1C,–
123%,–,Cc1ccc(NS(=O)(=O)c2cc3c(cc2N2CCCC2)NC(=O)CC3)cc1C,–
124%,–,Cc1ccc(NS(=O)(=O)c2cc3c(cc2NC(C)CO)NC(=O)CC3)cc1C (racemic),Kinetic_solubility [9]: > 120 µM; EC50 (Pyruvate kinase PKM [2]): 230 nM
106%,–,CCN(CC)c1cc2c(cc1S(=O)(=O)Nc1ccc(C)c(C)c1)CCC(=O)N2,–
108%,–,Cc1ccc(NS(=O)(=O)c2cc3c(cc2N[C@H](C)CO)NC(=O)CC3)cc1C,EC50 (Pyruvate kinase PKM [2]): 880 nM
116%,–,Cc1ccc(NS(=O)(=O)c2cc3c(cc2N[C@@H](C)CO)NC(=O)CC3)cc1C,EC50 (Pyruvate kinase PKM [2]): 170 nM
93%,–,Cc1cc(NS(=O)(=O)c2cc3c(cc2F)NC(=O)CC3)ccc1Cl,–
inactive,–,Cc1ccc(NS(=O)(=O)c2cc3c(cc2N2CCC(N(C)C)C2)NC(=O)CC3)cc1C (racemic),–
96%,–,Cc1ccc(NS(=O)(=O)c2cc3c(cc2N[C@@H](C)CO)NC(=O)CC3)cc1Cl,Papp A→B at 2 h [4]: 1.13 ×10⁻⁶ cm/s; Papp B→A at 2 h [6]: 11.9 ×10⁻⁶ cm/s; t1/2 (Liver): 22.9 min; Ratio (Caco-2): 10.51; EC50 (Pyruvate kinase PKM [2]): 60 nM; t1/2 (Liver microsomes): 30.4 min; Activity [8]: < 25%
132%,–,Cc1ccc(NS(=O)(=O)c2cc3c(cc2NCCO)NC(=O)CC3)cc1C,–
